# Measurements from ChEMBL document CHEMBL2321766, “Optimization of a Novel Series of TRPV4 Antagonists with In Vivo Activity in a Model of Pulmonary Edema” (ACS Med Chem Lett, 2013).
# The source made the active and inactive calls. The calls are words filed in the database; no cut-off is given here.
# Experiments:
# [1] = (§1) Half life in Sprague-Dawley rat plasma at 2 mg/kg, po by HPLC-MS/MS analysis; type: ADME, organism-based; set-up: dose 2 mg/kg, route oral; settings: Sprague-Dawley, plasma
# [2] = target: T1, Transient receptor potential cation channel subfamily V member 4 (Homo sapiens, UniProt Q9HBA0); test: Antagonist activity at human recombinant TRPV4 expressed in BacMam virus infected HEK MSRII cells assessed as inhibition of GSK634775-induced calcium […] treated 10 mins prior to TRPV4 agonist, GSK634775 by FLIPR assay
# T1 sequence (Q9HBA0 whole entry): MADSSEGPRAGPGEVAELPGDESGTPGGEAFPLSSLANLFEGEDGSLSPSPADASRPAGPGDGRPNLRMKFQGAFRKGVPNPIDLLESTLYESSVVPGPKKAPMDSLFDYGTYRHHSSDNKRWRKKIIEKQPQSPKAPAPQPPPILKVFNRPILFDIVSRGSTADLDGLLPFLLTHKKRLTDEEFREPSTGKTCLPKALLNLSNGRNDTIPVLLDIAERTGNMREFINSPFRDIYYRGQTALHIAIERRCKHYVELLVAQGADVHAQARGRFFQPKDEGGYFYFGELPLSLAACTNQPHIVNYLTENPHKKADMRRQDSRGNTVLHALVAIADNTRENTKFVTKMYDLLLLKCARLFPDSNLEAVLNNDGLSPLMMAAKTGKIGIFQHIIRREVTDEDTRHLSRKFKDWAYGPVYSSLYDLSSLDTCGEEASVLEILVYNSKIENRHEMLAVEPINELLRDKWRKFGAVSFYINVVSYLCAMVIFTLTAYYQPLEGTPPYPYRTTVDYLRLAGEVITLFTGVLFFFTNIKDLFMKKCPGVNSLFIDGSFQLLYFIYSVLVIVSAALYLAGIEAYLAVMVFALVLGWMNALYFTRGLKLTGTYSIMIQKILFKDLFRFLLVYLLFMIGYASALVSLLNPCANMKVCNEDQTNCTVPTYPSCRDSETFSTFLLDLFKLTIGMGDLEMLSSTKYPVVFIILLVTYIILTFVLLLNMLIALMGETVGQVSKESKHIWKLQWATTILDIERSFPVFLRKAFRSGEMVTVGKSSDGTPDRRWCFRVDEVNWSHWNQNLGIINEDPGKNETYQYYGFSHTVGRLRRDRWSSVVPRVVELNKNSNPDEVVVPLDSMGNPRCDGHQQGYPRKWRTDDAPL
# [3] = Oral bioavailability in Sprague-Dawley rat at 2 mg/kg by HPLC-MS/MS analysis; type: ADME, organism-based; settings: in vivo
# [4] = Clearance in Sprague-Dawley rat plasma at 1 mg/kg, iv by HPLC-MS/MS analysis; type: ADME, organism-based; set-up: dose 1 mg/kg, route intravenous
# [5] = test system: Plasma; test: as §1; type: ADME, organism-based; set-up: dose 2 mg/kg, route oral; settings: in vivo, BLD = below limit of detection
# [6] = test system: Plasma; test: Stability of the compound in Sprague-Dawley rat plasma at 1 mg/kg, iv by HPLC-MS/MS analysis; type: ADME, organism-based; set-up: dose 1 mg/kg, route intravenous; settings: in vivo
# [7] = target: Potassium voltage-gated channel subfamily A member 5 (Homo sapiens) (UniProt P22460); test: Inhibition of human Kv1.5 expressed in CHO cells assessed as decrease in channel current at > 10 uM by patch clamp analysis; type: cell-based
# Chain of Potassium voltage-gated channel subfamily A member 5 (Homo sapiens) (P22460 whole entry): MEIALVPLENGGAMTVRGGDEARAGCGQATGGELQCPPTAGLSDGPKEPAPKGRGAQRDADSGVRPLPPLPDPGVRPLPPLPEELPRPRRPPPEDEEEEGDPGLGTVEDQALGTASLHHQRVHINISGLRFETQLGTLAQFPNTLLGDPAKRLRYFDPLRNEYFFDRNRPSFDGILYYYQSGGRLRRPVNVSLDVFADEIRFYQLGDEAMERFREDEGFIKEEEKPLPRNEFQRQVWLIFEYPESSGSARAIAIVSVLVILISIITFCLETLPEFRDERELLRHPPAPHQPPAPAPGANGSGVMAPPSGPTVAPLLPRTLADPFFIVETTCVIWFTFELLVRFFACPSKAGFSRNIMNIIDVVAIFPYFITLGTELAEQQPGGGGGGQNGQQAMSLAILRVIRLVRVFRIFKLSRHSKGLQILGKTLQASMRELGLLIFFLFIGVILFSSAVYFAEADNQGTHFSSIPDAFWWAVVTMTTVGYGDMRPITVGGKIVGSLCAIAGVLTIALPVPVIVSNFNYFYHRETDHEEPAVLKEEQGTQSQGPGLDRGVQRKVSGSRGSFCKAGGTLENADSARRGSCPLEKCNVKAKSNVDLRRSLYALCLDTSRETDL
# [8] = target: Voltage-dependent L-type calcium channel subunit alpha-1C (Homo sapiens, UniProt Q13936); test: Inhibition of human Cav1.2 expressed in HEK293 cells assessed as decrease in calcium […] at >10 uM by FLIPR analysis; type: cell-based
# [9] = target: T1, Transient receptor potential cation channel subfamily V member 4; test: Agonist activity at human TRPV4
# [10] = test system: Rattus norvegicus; test: Reduction of GSK-1016790A-induced decrease in mean arterial pressure in iv dosed Sprague-Dawley rat administered 30 mins prior to GSK-1016790A injection; type: functional, organism-based; settings: Artery
# Method in brief: (§2)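 Rats given vehicle, 3 or 10 mg/kg iv 30 min before iv challenge with the TRPV4 agonist GSK1016790A at rising doses. Mean arterial pressure recorded during pretreatment and after agonist. Pulmonary edema scored as wet lung weight/body weight ratio, compared with vehicle-treated rats. Plasma drug levels measured at both doses.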
# [11] = test system: Plasma; test: Fraction unbound in human plasma; type: ADME, cell-free
# [12] = target: Sodium channel protein type 5 subunit alpha (Homo sapiens, UniProt Q14524); test: Inhibition of human Nav1.5 expressed in HEK293 cells at >10 uM; type: cell-based
# Chain of Sodium channel protein type 5 subunit alpha (Q14524 whole entry): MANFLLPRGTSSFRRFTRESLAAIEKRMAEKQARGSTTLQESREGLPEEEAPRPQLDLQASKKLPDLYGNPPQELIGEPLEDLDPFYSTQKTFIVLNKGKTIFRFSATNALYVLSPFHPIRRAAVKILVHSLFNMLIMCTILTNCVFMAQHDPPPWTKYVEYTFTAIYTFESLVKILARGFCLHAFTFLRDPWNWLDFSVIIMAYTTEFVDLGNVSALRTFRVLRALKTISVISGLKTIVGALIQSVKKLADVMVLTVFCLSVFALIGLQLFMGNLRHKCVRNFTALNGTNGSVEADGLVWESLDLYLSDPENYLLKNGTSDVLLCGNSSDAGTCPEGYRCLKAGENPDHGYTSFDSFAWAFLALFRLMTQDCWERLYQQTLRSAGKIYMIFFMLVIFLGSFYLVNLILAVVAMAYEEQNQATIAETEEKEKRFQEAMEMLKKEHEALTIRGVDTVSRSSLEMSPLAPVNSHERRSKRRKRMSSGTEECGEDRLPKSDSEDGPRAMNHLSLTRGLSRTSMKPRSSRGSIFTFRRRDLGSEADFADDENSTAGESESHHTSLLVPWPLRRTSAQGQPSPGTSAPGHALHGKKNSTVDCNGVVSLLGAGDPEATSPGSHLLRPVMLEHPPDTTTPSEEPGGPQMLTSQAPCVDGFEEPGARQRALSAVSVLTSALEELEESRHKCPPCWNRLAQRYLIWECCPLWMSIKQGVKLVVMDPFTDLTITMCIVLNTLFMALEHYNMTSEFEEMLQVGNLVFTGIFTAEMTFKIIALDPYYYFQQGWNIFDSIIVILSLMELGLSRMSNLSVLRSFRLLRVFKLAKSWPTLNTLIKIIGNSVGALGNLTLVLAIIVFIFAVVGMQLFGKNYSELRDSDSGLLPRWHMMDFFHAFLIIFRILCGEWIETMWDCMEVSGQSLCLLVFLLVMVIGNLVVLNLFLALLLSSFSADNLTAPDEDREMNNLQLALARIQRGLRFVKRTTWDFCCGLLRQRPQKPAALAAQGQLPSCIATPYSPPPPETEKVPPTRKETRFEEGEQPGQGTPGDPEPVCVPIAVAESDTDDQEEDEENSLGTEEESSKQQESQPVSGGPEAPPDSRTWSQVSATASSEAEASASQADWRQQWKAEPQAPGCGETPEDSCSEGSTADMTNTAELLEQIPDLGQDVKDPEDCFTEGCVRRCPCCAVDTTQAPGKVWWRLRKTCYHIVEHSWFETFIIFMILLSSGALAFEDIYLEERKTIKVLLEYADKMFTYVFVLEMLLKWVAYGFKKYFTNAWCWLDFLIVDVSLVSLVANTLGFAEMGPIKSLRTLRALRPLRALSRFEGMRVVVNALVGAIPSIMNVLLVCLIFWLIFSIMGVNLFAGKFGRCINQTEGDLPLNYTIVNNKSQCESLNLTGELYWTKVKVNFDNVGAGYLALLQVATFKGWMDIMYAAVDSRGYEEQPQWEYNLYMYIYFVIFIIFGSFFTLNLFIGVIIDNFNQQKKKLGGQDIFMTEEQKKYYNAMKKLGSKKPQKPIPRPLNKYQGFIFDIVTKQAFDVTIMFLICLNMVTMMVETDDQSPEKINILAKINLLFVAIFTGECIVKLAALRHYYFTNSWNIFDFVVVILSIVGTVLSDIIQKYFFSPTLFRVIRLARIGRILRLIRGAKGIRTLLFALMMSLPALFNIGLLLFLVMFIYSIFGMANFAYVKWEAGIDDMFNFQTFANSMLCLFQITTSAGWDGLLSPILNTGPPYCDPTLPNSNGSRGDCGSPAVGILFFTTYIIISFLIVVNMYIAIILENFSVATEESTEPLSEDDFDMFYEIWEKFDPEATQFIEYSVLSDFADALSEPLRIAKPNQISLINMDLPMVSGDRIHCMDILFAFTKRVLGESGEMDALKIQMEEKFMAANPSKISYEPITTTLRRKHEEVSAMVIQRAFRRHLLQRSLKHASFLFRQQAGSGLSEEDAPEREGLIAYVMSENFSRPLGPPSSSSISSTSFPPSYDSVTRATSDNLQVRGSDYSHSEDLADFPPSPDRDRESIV
# [13] = test system: Rattus norvegicus; test: Effect on mean arterial pressure in Sprague-Dawley rat at 3 to 10 mg/kg, iv; type: ADME, organism-based, Artery; set-up: dose 3-10 mg/kg, route intravenous; settings: in vivo; method in brief: as §2
# [14] = test system: Rattus norvegicus; test: Decrease in lung/body weight ratio in GSK1016790A-induced Sprague-Dawley rat pulmonary edema model at 10 mg/kg, iv administered 30 mins prior to GSK-1016790A injection; type: functional, organism-based; set-up: dose 10 mg/kg; method in brief: as §2
# [15] = target: Transient receptor potential cation channel subfamily V member 4 (Rattus norvegicus) (UniProt Q9ERZ8); test: Agonist activity at rat TRPV4
# Chain of Transient receptor potential cation channel subfamily V member 4 (Rattus norvegicus) (Q9ERZ8 whole entry): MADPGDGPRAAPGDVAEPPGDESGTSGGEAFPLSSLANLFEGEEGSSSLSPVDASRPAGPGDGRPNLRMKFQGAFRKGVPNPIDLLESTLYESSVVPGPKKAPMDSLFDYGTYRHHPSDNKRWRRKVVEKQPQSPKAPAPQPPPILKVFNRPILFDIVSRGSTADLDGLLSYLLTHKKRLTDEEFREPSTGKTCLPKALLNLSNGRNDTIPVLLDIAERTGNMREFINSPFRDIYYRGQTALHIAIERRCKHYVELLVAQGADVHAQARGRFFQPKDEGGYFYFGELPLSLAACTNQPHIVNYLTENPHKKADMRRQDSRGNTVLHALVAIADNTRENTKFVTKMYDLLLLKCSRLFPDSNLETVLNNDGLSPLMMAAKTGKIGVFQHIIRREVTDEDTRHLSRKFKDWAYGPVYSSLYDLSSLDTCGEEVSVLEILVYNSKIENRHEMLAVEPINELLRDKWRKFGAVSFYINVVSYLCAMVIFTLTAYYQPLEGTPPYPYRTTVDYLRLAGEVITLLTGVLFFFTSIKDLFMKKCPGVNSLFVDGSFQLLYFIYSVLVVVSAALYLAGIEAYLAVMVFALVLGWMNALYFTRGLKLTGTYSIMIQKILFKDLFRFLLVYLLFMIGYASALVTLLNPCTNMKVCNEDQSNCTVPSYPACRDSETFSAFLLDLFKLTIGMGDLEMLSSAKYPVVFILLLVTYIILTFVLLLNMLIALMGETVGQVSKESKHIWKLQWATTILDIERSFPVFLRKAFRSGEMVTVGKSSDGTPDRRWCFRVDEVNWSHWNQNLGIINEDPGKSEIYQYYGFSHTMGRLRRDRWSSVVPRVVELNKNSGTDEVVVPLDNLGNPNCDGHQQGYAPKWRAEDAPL
# [16] = test system: Plasma; test: Fraction unbound in rat plasma; type: ADME, cell-free
# [17] = test system: Rattus norvegicus; test: Decrease in lung/body weight ratio in GSK1016790A-induced Sprague-Dawley rat pulmonary edema model at 3 mg/kg, iv administered 30 mins prior to GSK-1016790A injection; type: functional, organism-based; set-up: dose 3 mg/kg; method in brief: as §2
# [18] = target: Transient receptor potential cation channel subfamily V member 4 (Rattus norvegicus, UniProt Q9ERZ8); test: Antagonist activity at rat TRPV4
# Chain of Transient receptor potential cation channel subfamily V member 4 (Rattus norvegicus, UniProt Q9ERZ8) (Q9ERZ8 whole entry): as above
SMILES,half-life [1] [h],IC50 [2] [µM],bioavailability [3] [%],clearance [4] [L/h/kg],further results
CC(C)Nc1nc2c(C(=O)N(C)C)c(Cl)c(Cl)cc2n1C1CCN(c2ccc(C3CCCCC3)cc2)CC1,2.8,0.0316,7,0.558,–
CC(C)Nc1nc2c(C(=O)N(C)C)c(Cl)c(Cl)cc2n1-c1ccc(N2CCCCC2)cc1,–,0.631,–,–,–
CC(C)Nc1nc2c(C(=O)N(C)C)c(Cl)c(Cl)cc2n1C1CCN(c2ccc(C3(C#N)CCOCC3)cc2)CC1,2.1,0.0032,22,1.5,–
CC(C)Nc1nc2c(C(=O)N(C)C)c(Cl)c(Cl)cc2n1C1CCN(C(=O)c2ccc(C(C)(C)C)cc2)CC1,–,1.26,–,–,–
CC(C)Nc1nc2c(C(=O)N(C)C)c(Cl)c(Cl)cc2n1C1CCN(Cc2ccccc2)CC1,–,1,–,–,–
CC(C)Nc1nc2c(C(=O)N(C)C)c(Cl)c(Cl)cc2n1CC1CCN(c2ccccc2)CC1,–,5.01,–,–,–
CC(C)Nc1nc2c(C(=O)N(C)C)c(Cl)c(Cl)cc2n1C1CCN(S(=O)(=O)c2ccc(Cl)cc2)CC1,–,3.98,–,–,–
CC(C)Nc1nc2c(C(=O)N(C)C)c(Cl)c(Cl)cc2n1C1CCN(C(=O)Nc2ccccc2)CC1,–,2.51,–,–,–

# Continued, in another order:
half-life [1] [h],IC50 [2] [µM],bioavailability [3] [%],clearance [4] [L/h/kg],SMILES,further results
3.2,0.126,76,0.72,Cc1cccc(N2CCC(n3c(NC(C)C)nc4c(C(=O)N(C)C)c(Cl)c(Cl)cc43)CC2)c1,–
2.1,0.0126,36,2.76,CC(C)Nc1nc2c(C(=O)N(C)C)c(Cl)c(Cl)cc2n1C1CCN(c2ccc(OC(C)C)cc2)CC1,–
–,0.2,–,–,CC(C)Nc1nc2c(C(=O)N(C)C)c(Cl)c(Cl)cc2n1C1CCN(c2ccccc2)CC1,–
1.6,0.126,38,1.08,Cc1ccc(N2CCC(n3c(NC(C)C)nc4c(C(=O)N(C)C)c(Cl)c(Cl)cc43)CC2)cc1,–
–,> 10,–,–,CC(C)Nc1nc2c(C(=O)N(C)C)c(Cl)c(Cl)cc2n1C1CCN(c2ccc(C(C)(C)C(=O)O)cc2)CC1,–
–,0.0158,–,–,COC(=O)C(C)(C)c1ccc(N2CCC(n3c(NC(C)C)nc4c(C(=O)N(C)C)c(Cl)c(Cl)cc43)CC2)cc1,t1/2 [5]: BLD; Stability [6]: Unstable
3.7,0.0501,39,2.04,CC(C)Nc1nc2c(C(=O)N(C)C)c(Cl)c(Cl)cc2n1C1CCN(c2ccc(C(C)(C)C)cc2)CC1,–
1.6,0.0316,31,0.78,CC(C)Nc1nc2c(C(=O)N(C)C)c(Cl)c(Cl)cc2n1C1CCN(c2ccc(C(C)(C)C#N)cc2)CC1,inhibition [7]: inactive; inhibition (INH) [8]: Not Active; Activity [9]: inactive; Activity [10]: Dose-dependent effect; Cp(f) [11]: 4.4%; inhibition (INH) [12]: Not Active; Activity [13]: Non-toxic; Activity [14]: Active; Activity [15]: inactive; Cp(f) [16]: 3.3%; Activity [17]: inactive; IC50 [18]: 0.032 µM
